From PubChem
Compounds with a hit are over-represented: about 1.7% of the library has one in this group of screens.
HNF4A DNA FP: change in binding of human HNF4 alpha to DNA. P41235. activity change, % at 10 µM. HNF4a-FITC DNA binding, fluorescence polarization, 1 h. 360,000 compounds, 0.3% hits; in the data active = activity change above about 30%, passing the limit was not always enough
Target sequence (P41235 whole entry, looked up): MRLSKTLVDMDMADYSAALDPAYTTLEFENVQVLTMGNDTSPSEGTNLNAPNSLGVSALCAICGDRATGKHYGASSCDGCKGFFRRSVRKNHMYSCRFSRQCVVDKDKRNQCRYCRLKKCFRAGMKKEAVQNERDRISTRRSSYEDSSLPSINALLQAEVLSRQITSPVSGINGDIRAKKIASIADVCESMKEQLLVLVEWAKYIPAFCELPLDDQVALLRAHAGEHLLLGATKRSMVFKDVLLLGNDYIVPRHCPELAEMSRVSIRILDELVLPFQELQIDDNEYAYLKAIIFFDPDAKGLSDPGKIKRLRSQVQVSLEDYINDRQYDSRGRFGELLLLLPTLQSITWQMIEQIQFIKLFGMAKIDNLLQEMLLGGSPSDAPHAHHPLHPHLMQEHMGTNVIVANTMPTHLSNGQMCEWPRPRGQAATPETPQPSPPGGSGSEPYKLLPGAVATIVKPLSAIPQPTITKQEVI
Tb MetRS inh: blocks T. brucei methionyl-tRNA synthetase activity; 360,000 compounds, 0.4% hits; inhibition, % at 11.9 µM; AID 624268; purified T. brucei MetRS, ATP depletion, Kinase-Glo luminescence;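 active = inhibition above a per-plate cutoff of the control wells' mean inhibition plus 3 SD, cut at about 5.5% in these data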;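 also: 0% = DMSO wells median and 100% = median of wells with control inhibitor compound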
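Material – parasite MetRS enzyme · Medium – HEPES-MgCl2-KCl buffer plus DTT, spermine, BSA, pyrophosphatase · Reagent – ATP, methionine and E. coli bulk tRNA substrates · Times – 15 min enzyme-compound preincubation, 2 h reaction, 10 min detection, 25 °C · Measured by – luminescence of leftover ATP · Evaluation – percent inhibition relative to median high and low control wells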
IDE act: boosts human insulin-degrading enzyme activity in HEK cells; P14735; FAbeta-B cleavage, fluorescence polarization; 0% vehicle, 100% cell-free pure enzyme wells; activation, % at 5.96 µM; 340,000 compounds, 0.073% hits;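 active = activation above the mean of all tested compounds plus 3 SD, set per screening campaign, cut at about 17% in these data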
TPT1 inh: inhibitors of Candida albicans tRNA 2'-phosphotransferase TPT1; recombinant caTPT1, FP RNA substrate dephosphorylation; inhibition, % at 5 µM; 300,000 compounds, 0.81% hits;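 active = inhibition above the mean of all tested compounds plus 3 SD, set per screening campaign, cut at about 24% in these data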;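 also: plate controls were DMSO alone for no effect and ferristatin control at 100 nM for full effect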
IDE inh: inhibitors of human insulin-degrading enzyme in cells; P14735; HEK cells, FAbetaB cleavage, fluorescence polarization; inhibition, % at 5.59 µM; 320,000 compounds, 0.41% hits;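 active = percent inhibition above the average of all tested compounds plus 3 SD, set per screening campaign, cut at about 16% in these data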;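 also: IDE supplied by intact live HEK cells; FP after avidin binding of uncleaved biotin substrate so inhibition keeps polarization high; 0% = DMSO wells and 100% = 60 µM reference IDE inhibitor Ii1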
CSN deneddyl inh: CSN deneddylation inhibition; 360,000 compounds, 0.38% hits; Purified CSN, SCF-Nedd8-OG deneddylation, fluorescence polarization; AID 651999; inhibition, % at 12.5 µM; Q92905;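 active = pattern-corrected inhibition above about 35%, with an unprinted fluorescence ratio check between 0.5 and 1.5, limit read from the data, passing the limit was not always enough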;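 also: 0% = enzyme with substrate and 100% = substrate without enzyme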
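assay system = purified human Csn5 enzyme expressed in HEK293T cells | amount = 0.24 nM enzyme | buffer or medium = Tris/NaCl/DTT buffer, pH 7.5 | reagent = 10 nM SCFSkp2-Nedd8OG | compound = one concentration, 12.5 µM, 0.25% DMSO | times = 90 min reaction at room temperature | signal = FP | read-out basis = % inhibition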
* = called active by the depositor; . = no result given.

SMILES	HNF4A DNA FP	Tb MetRS inh	IDE act	TPT1 inh	IDE inh	CSN deneddyl inh
O=C(O)c1ccc2c(c1)S(=O)(=O)c1cc(N3CCN(c4ncccn4)CC3)ccc1C2=O	12.8	-0.9	.	.	.	6.7
Cc1cc(C=O)c(C)n1-c1cccc(C(=O)O)c1	-9.1	0.3	-3.3	-0.4	3.6	8.7
O=C(O)c1ccccc1N=Nc1ccc(O)cc1	-9.4	-1.0	19.8*	-23.6	-13.6	-8.6
CC(=O)c1cccc(NS(=O)(=O)N(C)C)c1	50.1*	-1.3	5.7	1.2	-1.4	-0.5
Cc1cccc(C(=O)NC(=S)Nc2ccccc2C(=O)O)c1	7.8	-0.8	6.2	-3.0	8.6	78.5*
Cc1cc(-c2ccc(N=Nc3c(S(=O)(=O)O)cc4cc(S(=O)(=O)O)cc(N)c4c3O)c(C)c2)ccc1N=Nc1c(S(=O)(=O)O)cc2cc(S(=O)(=O)O)cc(N)c2c1O	.	.	.	80.0*	4.8	.
O=C(NNS(=O)(=O)c1ccc(Br)cc1)c1sccc1-n1cccc1	0.6	-0.2	2.3	-2.5	1.4	-5.4
Cn1c2c(c(=O)n(C)c1=O)C(C(F)(F)F)(C(F)(F)F)N=C(CCC1CCCCC1)N2	-2.3	1.1	-0.2	1.4	-1.8	53.7*
CC1(CO)COC(c2ccccc2)=N1 (stereo not given)	1.9	0.3	8.9	-0.4	-8.1	-8.2
Cc1ccc(C)c2[nH]c(=O)c(CN(Cc3cccs3)C(=S)NCc3ccco3)cc12	2.9	0.4	3.4	4.7	0.0	-2.8
COc1ccc(N/N=C(/C)c2cnnc(-c3ccccc3)n2)cc1	46.2*	-1.0	0.6	2.8	-4.6	26.2
CCCCCCCCCCCCCCCC(=O)OC(CC(=O)O)C[N+](C)(C)C (stereo not given)	-3.1	-1.1	11.5	-1.8	-0.1	-2.8
CCOC(=O)c1c(NC(=O)c2cc(-c3ccc(O)cc3)on2)sc(C(C)=O)c1C	153.8*	-1.0	7.3	1.8	1.9	10.2
COCCN(C(=O)c1cc(-c2ccco2)nc2ccccc12)c1c(N)n(Cc2ccccc2)c(=O)[nH]c1=O	-19.5	0.0	2.9	.	7.1	37.2*
COc1ccc(C2=Cc3ccccc3C(CC(=O)C3CC3)N2c2ccc(-c3cc(OC)c(OC)c(OC)c3)cc2)cc1 (stereo not given)	4.4	-0.4	.	.	.	-1.5
CCn1c(O)c(/C=N/NC(=O)c2ccncc2)c(=O)n(CC)c1=S	77.7*	-0.1	-2.5	.	.	130.6
O=C(Cn1c(=O)n(Cc2ccco2)c(=O)c2c3c(sc21)CCCCC3)c1ccccc1	-13.2	-1.2	3.6	6.8	1.9	37.8*
COC(=O)C(C(=O)OC)c1ccccc1[N+](=O)[O-]	-3.8	0.8	-0.5	-6.8	3.9	-2.3
CCCc1nc2ccc(Cl)cn2c1Cc1ccsc1	-13.1	-0.1	.	.	.	-16.9
CCc1cc2c(=O)[nH]c(Cc3ccccc3)nc2s1	0.6	-1.0	3.1	-0.5	0.3	9.0
O=C(/C=C/c1ccccc1)OCc1cnc(Cl)s1	-3.3	-1.1	4.5	-0.8	-1.9	8.1
OC1(CNCc2cn[nH]c2-c2cc3ccccc3o2)CCCCC1	-0.9	-0.3	-0.5	-5.4	2.4	-3.7
Cc1ccc(S(=O)(=O)N2CCOCC2)cc1C(=O)OCC(=O)NC1CC1	0.9	-0.3	1.9	.	-3.2	60.1*
COc1ccc(-n2nc3c(N4CCC(C(=O)NCc5ccccc5C)CC4)nnc(C)c3c2C)cc1	11.2	0.1	1.8	5.2	2.7	116.6*
CO[C@H]1CC[C@@]2(C)[C@@H](CC[C@@H]3[C@@H]2CC[C@@]2(C)[C@H]3C[C@H](C(=O)N[C@@H](CCCN=C(N)N)C(=O)NCC(=O)N[C@@H](CC(=O)O)C(N)=O)O[C@]23CCCO3)C1	-2.4	-2.0	2.9	.	.	-4.8
SMILES	HNF4A DNA FP	Tb MetRS inh	IDE act	TPT1 inh	IDE inh	CSN deneddyl inh
COc1ccc2[nH]cc(CCNS(=O)(=O)c3ccccc3)c2c1	0.1	-0.7	4.2	4.5	3.4	60.0*
C#CCOCCOCCOCCNc1nc(N2CCN(C(=O)[C@H](Cc3cc4ccccc4[nH]3)n3cc([C@@H](N)CC(C)C)nn3)CC2)nc(N2CCN(C(=O)[C@H](Cc3cc4ccccc4[nH]3)n3cc([C@@H](N)CC(C)C)nn3)CC2)n1	24.6	-0.3	5.8	0.3	0.4	50.0*
CN(C)C(=O)c1ccc(Oc2ccc(C(=O)N(C)C)cc2)cc1	36.9*	-0.8	-0.5	-4.3	1.6	3.4
CC(=O)N(c1cccc(Cl)c1)c1nc(C)cc(C)c1C#N	3.7	-0.3	6.0	-3.1	2.2	-2.4
CCOC(=O)CSc1nnc(CSc2nc3sc4c(c3c(=O)[nH]2)CCCC4)n1-c1ccccc1	34.0*	-5.7	3.1	-2.0	10.4	-9.6
COC1C(O)C(O)C(O)C(O)C1O (stereo not given)	0.2	0.6	1.6	.	.	1.5
COc1ccc(-n2nnnc2SCC(N)=O)cc1	1.6	-0.3	1.7	-5.1	6.8	9.4
Cc1ccsc1C1C=C(c2cccc(Br)c2)Nc2ncnn21 (stereo not given)	-25.9	0.2	-34.0	-85.1	25.3*	-21.3
CCOC(=O)c1cc(-c2ccccc2)sc1NC(=S)Nc1cc(C)ccn1	47.0*	-0.7	4.7	-3.2	7.0	16.2
COc1cccc(N2CCN(Cc3nc4scc(-c5ccccc5)c4c(=O)[nH]3)CC2)c1	9.0	-0.2	3.0	5.4	2.9	-5.5
O=[N+]([O-])c1ccc(N/N=C/c2sc(N3CCOCC3)nc2-c2ccccc2)c(S(=O)(=O)Nc2ccc(Cl)cc2)c1	59.0*	-0.2	0.2	.	.	34.6
COc1ccc(-c2nc3cc(NC(=O)c4ccc5c(c4)OCO5)ccc3o2)cc1	-2.2	-2.0	2.0	-2.8	6.0	1.4
O=C(c1ccc2c(c1)OCO2)[C@@H]1[C@@H]2C(=O)N(C3CCCCC3)C(=O)[C@@H]2C2c3ccccc3C=CN21 (stereo not given in full)	1.2	0.6	-8.1	.	.	-0.1
OC(COc1ccc(CNCCc2ccccc2F)cc1)CN1CCCCC1 (stereo not given)	-3.0	-0.9	1.3	-3.3	3.1	2.0
COc1ccc(N(C(=O)c2ccncc2)S(=O)(=O)c2ccc(F)cc2)cc1	7.2	-0.3	-5.2	-3.2	3.4	85.5*
Cc1cc(N)nc(=O)n1C1CC(O)C(CO)O1 (stereo not given)	-0.3	-0.3	-4.1	.	.	-5.2
CC1(C)Cc2ccccc2C2CC(O)C(=O)N21 (stereo not given)	35.4*	-0.7	3.9	0.8	4.4	1.0
O=C(Nc1ccc(F)cc1)N(Cc1ccco1)Cc1cc2cc3c(cc2[nH]c1=O)OCO3	41.9*	0.1	2.4	0.0	-1.1	-2.3
Cc1cccc(Nc2ncnc3c2cnn3C)c1	0.4	-0.6	-14.6	-0.8	7.7	-2.4
CCOC(=O)Cc1csc(SCn2nnc3ccccc3c2=O)n1	0.7	-0.1	-6.0	-2.2	3.5	-2.8
O=S(=O)(NCCc1ccccc1)c1cccs1	0.6	0.1	-2.4	0.4	0.3	-0.8
NC(=O)CN1C(=O)NC2(CCCc3ccccc32)C1=O (stereo not given)	1.4	-0.1	4.7	1.6	1.1	4.1
CC(=O)Nc1ccc(C(=O)CN2CCN(c3ccccc3)CC2)cc1	19.2	-0.3	4.8	4.0	-10.8	99.6*
